Calls of active or inactive are those of the source. No cut-off for these calls is given here.

Experiment [1] can be described thus: Inhibition of ethidium bromide binding to r(CGCAAAUUUGCG)2 RNA (unknown origin) at 1:1 ratio of ligand:RNA measured after 5 mins by fluorescent intercalator displacement assay relative to control. The gist of the method:
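Buffer is 10 mM sodium cacodylate, 0.5 mM EDTA, 100 mM NaCl, pH 7.0, at 23 °C. Read-out is the percent change in fluorescence emission on ligand addition.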

Experiment [2] in a line: Binding affinity to poly(rA).(rU) RNA duplex (unknown origin) assessed as appearance of negative induced LD signal at 348 nanometer at 100 uM after 5 mins by microvolume couette flow linear dichroism method. The gist of the method: (§1)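 Linear dichroism spectra of poly(rA)•(rU) (1 mM/bp) alone and mixed with ligand at rbd 10. Run in 10 mM sodium cacodylate, 0.5 mM EDTA, 100 mM NaCl, pH 7.0, at room temperature.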

Experiment [3] can be described thus: Binding affinity to poly(rA).(rU) RNA duplex (unknown origin) assessed as thermal stability by measuring change in melting temperature at 5 uM by UV-Vis spectrophotometry. In outline:
(§2)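 UV thermal denaturation of poly(rA)•(rU) duplex at 15 µM/bp, with and without ligand, in 10 mM sodium cacodylate, 0.5 mM EDTA, 100 mM NaCl, pH 7.0. ΔTm is the shift from the melting temperature of free RNA.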

Experiment [4] in a line: Binding affinity to d(CGCAAATTTGCG)2 DNA (unknown origin) assessed as thermal stability by measuring change in melting temperature by UV-Vis spectrophotometry.
Experiment [5] can be described thus: Binding affinity to poly(rA).(rU) RNA duplex (unknown origin) assessed as change in CD band intensity at 266 nanometer measured after 5 mins by circular dichroism titration method. The gist of the method: (§3)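 Circular dichroism titration of poly(rA)•(rU) at 40 µM/bp in 10 mM sodium cacodylate, 0.5 mM EDTA, 100 mM NaCl, pH 7.0, at 25 °C. Concentrated ligand is added serially, with five minutes of equilibration after each addition. Each spectrum is the average of two scans. Binding site size (rbd, RNA base pairs per drug) is taken from the change in nucleic acid CD intensity.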

The nature of experiment [6]: Binding affinity to poly(rA).(rU) RNA duplex (unknown origin) measured after 5 mins by circular dichroism titration method. The gist of the method: as §3
Experiment [7] can be described thus: Binding affinity to poly(rA).(rU) RNA duplex (unknown origin) assessed as thermal stability by measuring change in melting temperature at 5 uM in presence of Hoechst 33258 by UV-Vis spectrophotometry. The gist of the method:
as §2

Experiment [8] can be described thus: Binding affinity to r(CGCAAAUUUGCG)2 RNA duplex (unknown origin) assessed as thermal stability by measuring change in melting temperature at 5 uM by UV-Vis spectrophotometry.
The nature of experiment [9]: Binding affinity to poly(rA).(rU) RNA duplex (unknown origin) assessed as appearance of unidirectional induced CD at 347 nanometer measured after 5 mins by circular dichroism titration method. In outline:
as §3
For orientation: CD spectra are sensitive to the conformation of chiral molecules.

Experiment [10] can be described thus: Binding affinity to poly(rA).(rU) RNA duplex (unknown origin) assessed as appearance of negative induced CD at 347 nanometer measured after 5 mins by circular dichroism titration method. The gist of the method:
as §3

The nature of experiment [11]: Binding affinity to poly(rA).(rU) RNA duplex (unknown origin) assessed as isosbestic point at 362 nanometer at 3 uM by UV-vis absorption method.
Experiment [12] in a line: Binding affinity to poly(rA).(rU) RNA duplex (unknown origin) assessed as hypochromicity at 3 uM by UV-vis absorption method.
A short description of experiment [13]: Binding affinity to poly(rA).(rU) RNA duplex (unknown origin) assessed as red shift at 3 uM by UV-vis absorption method.
Experiment [14] is described as follows: Binding affinity to poly(rA).(rU) RNA duplex (unknown origin) assessed as change in LD signal at 260 nanometer at 100 uM after 5 mins by microvolume couette flow linear dichroism method. The gist of the method:
as §1

Experiment [15] is described as follows: Inhibition of ethidium bromide binding to r(CGCAAAUUUGCG)2 RNA (unknown origin) after 5 mins by fluorescent intercalator displacement assay.
A short description of experiment [16]: Binding affinity to poly(rA).(rU) RNA duplex (unknown origin) assessed as decrease in CD band intensity at 263 nanometer measured after 5 mins by circular dichroism titration method. In outline:
(§4)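 Poly(rA)•(rU) at 40 µM/bp in 10 mM sodium cacodylate, 0.5 mM EDTA, 100 mM NaCl, pH 7.0, 25 °C. Concentrated ligand added serially, with 5 min equilibration before each CD scan. Each measurement averages two scans. Changes in nucleic acid CD intensity are plotted against rbd (RNA base pairs per drug) to derive binding site size.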

A short description of experiment [17]: Binding affinity to poly(rA).(rU) RNA duplex (unknown origin) assessed as appearance of induced CD band at 320 to 380 nanometer measured after 5 mins by circular dichroism titration method. The gist of the method: as §4
Experiment [18] in a line: Binding affinity to poly(rA).(rU) RNA duplex (unknown origin) assessed as thermal stability by measuring change in melting temperature at 5 uM in presence of neomycin by UV-Vis spectrophotometry.

The term inhibition denotes the change of the read-out against control, counted positive when it falls. The term ΔTm denotes the shift of the melting midpoint relative to a reference. As to `CN1CCN(c2ccc3nc(-c4ccc5nc(-c6ccc(OCCCCCCCCOCc7cn(C[C@H]8O[C@@H](O[C@@H]9[C@@H](O)[C@H](N)C[C@H](N)[C@H]9O[C@H]9O[C@H](CN)[C@@H](O)[C@H](O)[C@H]9N)[C@H](O)[C@@H]8O[C@H]8OC(CN)[C@@H](O)[C@H](O)[C@H]8N)nn7)cc6)[nH]c5c4)[nH]c3c2)CC1` (stereo not given in full), in experiment [1], the inhibition was in the range of 20.7 to 36.2%. Also, in experiment [2], the result was Active. In addition, the ΔTm in [3] was 21.9 °C; in experiment [4], 21.7 °C.

As for `NC[C@@H]1O[C@H](O[C@H]2[C@@H](O)[C@H](O[C@@H]3[C@@H](O)[C@H](N)C[C@H](N)[C@H]3O[C@H]3O[C@H](CN)[C@@H](O)[C@H](O)[C@H]3N)O[C@@H]2CO)[C@H](N)[C@@H](O)[C@@H]1O`, the inhibition in [1] was found to be 20.4%. The result in experiment [5] and in experiment [6] was Active. The ΔTm in experiment [7] was 10.5 °C; in experiment [3], 10.8 °C.

Take `C#CCOc1ccc(-c2nc3ccc(-c4nc5ccc(N6CCN(C)CC6)cc5[nH]4)cc3[nH]2)cc1`: the ΔTm in experiment [3] came out at 0 °C.

As for `CN1CCN(c2ccc3nc(-c4ccc5nc(-c6ccc(OCCCCCCCCc7cn(C[C@H]8O[C@@H](O[C@@H]9[C@@H](O)[C@H](N)C[C@H](N)[C@H]9O[C@H]9O[C@H](CN)[C@@H](O)[C@H](O)[C@H]9N)[C@H](O)[C@@H]8O[C@H]8OC(CN)[C@@H](O)[C@H](O)[C@H]8N)nn7)cc6)[nH]c5c4)[nH]c3c2)CC1` (stereo not given in full), the inhibition in experiment [1] was in the range of 20.7 to 36.2%. Further, the result in experiment [2] was Active. Further, the ΔTm in experiment [4] was 13.2 °C; in experiment [8], 16.2 °C.

Regarding `C#CCOCCCCOc1ccc(-c2nc3ccc(-c4nc5ccc(N6CCN(C)CC6)cc5[nH]4)cc3[nH]2)cc1`, the ΔTm in [3] is 0.3 °C.

For the compound `CN1CCN(c2ccc3nc(-c4ccc5nc(-c6ccc(OCCCCCCCCCCCCOCc7cn(C[C@H]8O[C@@H](O[C@@H]9[C@@H](O)[C@H](N)C[C@H](N)[C@H]9O[C@H]9O[C@H](CN)[C@@H](O)[C@H](O)[C@H]9N)[C@H](O)[C@@H]8O[C@H]8OC(CN)[C@@H](O)[C@H](O)[C@H]8N)nn7)cc6)[nH]c5c4)[nH]c3c2)CC1` (stereo not given in full), the inhibition in [1] fell in the range of 20.7 to 36.2%. In addition, the result in [2] was Active. Also, the ΔTm in [4] stood at 18.2 °C.

Take `C#CCOCCCCCCCCCCOc1ccc(-c2nc3ccc(-c4nc5ccc(N6CCN(C)CC6)cc5[nH]4)cc3[nH]2)cc1`: the shift in melting temperature (ΔTm) in experiment [3] was 0.3 °C.

As to `CN1CCN(c2ccc3nc(-c4ccc5nc(-c6ccc(OCCCCOCc7cn(C[C@H]8O[C@@H](O[C@@H]9[C@@H](O)[C@H](N)C[C@H](N)[C@H]9O[C@H]9O[C@H](CN)[C@@H](O)[C@H](O)[C@H]9N)[C@H](O)[C@@H]8O[C@H]8OC(CN)[C@@H](O)[C@H](O)[C@H]8N)nn7)cc6)[nH]c5c4)[nH]c3c2)CC1` (stereo not given in full), the inhibition in experiment [1] is 20.7 to 36.2%. Moreover, in experiment [2], the result was Active. Moreover, the ΔTm was 15 °C in experiment [3] and 24.6 °C in experiment [4].

`CN1CCN(c2ccc3nc(-c4ccc5nc(-c6ccc(OCCCCCCCCCCOCc7cn(C[C@H]8O[C@@H](O[C@@H]9[C@@H](O)[C@H](N)C[C@H](N)[C@H]9O[C@H]9O[C@H](CN)[C@@H](O)[C@H](O)[C@H]9N)[C@H](O)[C@@H]8O[C@H]8OC(CN)[C@@H](O)[C@H](O)[C@H]8N)nn7)cc6)[nH]c5c4)[nH]c3c2)CC1` (stereo not given in full): the inhibition in experiment [1] is 20.7 to 36.2%. For the same compound, the result in [2] was Active. In addition, the ΔTm in experiment [3] is 20.3 °C; in [4], 19 °C.

As to `C#CCCCCOc1ccc(-c2nc3ccc(-c4nc5ccc(N6CCN(C)CC6)cc5[nH]4)cc3[nH]2)cc1`, in experiment [3], the ΔTm is -1.2 °C.

Take `C#CCOCCOCCOCCOCCOCCOCCOc1ccc(-c2nc3ccc(-c4nc5ccc(N6CCN(C)CC6)cc5[nH]4)cc3[nH]2)cc1`: the ΔTm in experiment [3] turned out to be 0.2 °C.

On to `CN1CCN(c2ccc3nc(-c4ccc5nc(-c6ccc(OCCCCCCOCc7cn(C[C@H]8O[C@@H](O[C@@H]9[C@@H](O)[C@H](N)C[C@H](N)[C@H]9O[C@H]9O[C@H](CN)[C@@H](O)[C@H](O)[C@H]9N)[C@H](O)[C@@H]8O[C@H]8OC(CN)[C@@H](O)[C@H](O)[C@H]8N)nn7)cc6)[nH]c5c4)[nH]c3c2)CC1` (stereo not given in full), for which the inhibition in experiment [1] was in the range of 20.7 to 36.2%. For the same compound, the outcome in [5], in [9], in [10], in [2] and in experiment [11] was Active. For the same compound, the thermal shift (ΔTm) in experiment [3] is 15.8 to 19 °C; in [4], 22.2 °C. Moreover, the Activity in experiment [12] was found to be 34.1%; in [13], 10 nm.

Consider `CN1CCN(c2ccc3nc(-c4ccc5nc(-c6ccc(OCCOCCOCCOCCOCCOCCOCc7cn(C[C@H]8O[C@@H](O[C@@H]9[C@@H](O)[C@H](N)C[C@H](N)[C@H]9O[C@H]9O[C@H](CN)[C@@H](O)[C@H](O)[C@H]9N)[C@H](O)[C@@H]8O[C@H]8OC(CN)[C@@H](O)[C@H](O)[C@H]8N)nn7)cc6)[nH]c5c4)[nH]c3c2)CC1` (stereo not given in full), for which the inhibition in experiment [1] lay within 20.7 to 36.2%. In experiment [2], the outcome was Active. Also, the ΔTm turned out to be 16.4 °C in [4] and 7.2 °C in experiment [8].

For `CN1CCN(c2ccc3nc(-c4ccc5nc(-c6ccc(OCCCCc7cn(C[C@H]8O[C@@H](O[C@@H]9[C@@H](O)[C@H](N)C[C@H](N)[C@H]9O[C@H]9O[C@H](CN)[C@@H](O)[C@H](O)[C@H]9N)[C@H](O)[C@@H]8O[C@H]8OC(CN)[C@@H](O)[C@H](O)[C@H]8N)nn7)cc6)[nH]c5c4)[nH]c3c2)CC1` (stereo not given in full), the inhibition in [1] is 20.7 to 36.2%. Besides, the result in experiment [14] and in experiment [2] was Active. Further, the shift in melting temperature (ΔTm) was determined as 22.8 °C in experiment [4] and 15.1 °C in [8]. The Ka in [15] was 8.8 ×10⁶ /M.

Regarding `CN1CCN(c2ccc3[nH]c(-c4ccc5[nH]c(-c6ccc(O)cc6)nc5c4)nc3c2)CC1`, the inhibition in experiment [1] was determined as 8.2%. For the same compound, the outcome in [16], in experiment [17] and in experiment [5] was Active. The ΔTm in experiment [18] amounted to 10.5 °C; in experiment [3], 0.4 °C. The Activity in experiment [12] stood at 32.2%; in experiment [13], 1 nm.

On to `C#CCOCCCCCCOc1ccc(-c2nc3ccc(-c4nc5ccc(N6CCN(C)CC6)cc5[nH]4)cc3[nH]2)cc1`, for which the thermal shift (ΔTm) in experiment [3] came to 0.3 °C.

In the case of `CN1CCN(c2ccc3nc(-c4ccc5nc(-c6ccc(OCc7cn(C[C@H]8O[C@@H](O[C@@H]9[C@@H](O)[C@H](N)C[C@H](N)[C@H]9O[C@H]9O[C@H](CN)[C@@H](O)[C@H](O)[C@H]9N)[C@H](O)[C@@H]8O[C@H]8OC(CN)[C@@H](O)[C@H](O)[C@H]8N)nn7)cc6)[nH]c5c4)[nH]c3c2)CC1` (stereo not given in full), the inhibition in experiment [1] fell in the range of 20.7 to 36.2%. For the same compound, the outcome in experiment [2] was Active. Also, the ΔTm in [4] is 23.8 °C; in [8], 9.1 °C.

In the case of `C#CCCCCCCCCCOc1ccc(-c2nc3ccc(-c4nc5ccc(N6CCN(C)CC6)cc5[nH]4)cc3[nH]2)cc1`, the ΔTm in experiment [3] was -0.4 °C.

As for `C#CCOCCCCCCCCOc1ccc(-c2nc3ccc(-c4nc5ccc(N6CCN(C)CC6)cc5[nH]4)cc3[nH]2)cc1`, the ΔTm in [3] was 0.7 °C.

Take `C#CCOCCCCCCCCCCCCOc1ccc(-c2nc3ccc(-c4nc5ccc(N6CCN(C)CC6)cc5[nH]4)cc3[nH]2)cc1`: the ΔTm in experiment [3] was -0.2 °C.

The values are drawn from ChEMBL document CHEMBL3868633, “Linker dependent intercalation of bisbenzimidazole-aminosugars in an RNA duplex; selectivity in RNA vs. DNA binding” (Bioorg Med Chem Lett, 2016).
